Reference: ChEMBL document CHEMBL3603837, “Indole Glucocorticoid Receptor Antagonists Active in a Model of Dyslipidemia Act via a Unique Association with an Agonist Binding Site” (J Med Chem, 2015)
Activity calls are given as the source filed them. No cut-off for these calls is given here.

Legend:
[1] = molecular target: T1, Estrogen receptor (Homo sapiens) (UniProt P03372); test: Binding affinity to human estrogen receptor expressed in HEK293 cells by scintillation counting based radioligand competition binding assay; assay type: cell-based
T1 sequence (whole entry): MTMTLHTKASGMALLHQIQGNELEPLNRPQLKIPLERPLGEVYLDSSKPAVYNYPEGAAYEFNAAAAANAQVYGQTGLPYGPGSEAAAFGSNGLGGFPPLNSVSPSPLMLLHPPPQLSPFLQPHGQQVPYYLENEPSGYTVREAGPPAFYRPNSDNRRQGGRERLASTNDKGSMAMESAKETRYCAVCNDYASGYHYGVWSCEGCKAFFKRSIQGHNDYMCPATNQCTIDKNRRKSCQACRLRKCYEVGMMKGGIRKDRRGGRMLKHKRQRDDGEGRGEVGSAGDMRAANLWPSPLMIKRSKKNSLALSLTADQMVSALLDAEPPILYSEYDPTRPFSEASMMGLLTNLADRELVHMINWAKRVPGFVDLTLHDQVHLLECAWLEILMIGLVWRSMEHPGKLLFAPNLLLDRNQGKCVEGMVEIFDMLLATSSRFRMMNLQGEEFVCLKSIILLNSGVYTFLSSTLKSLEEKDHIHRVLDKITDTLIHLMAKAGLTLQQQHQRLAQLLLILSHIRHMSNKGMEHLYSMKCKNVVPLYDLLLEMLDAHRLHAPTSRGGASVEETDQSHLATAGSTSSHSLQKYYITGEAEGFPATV

[2] = molecular target: T2, Mineralocorticoid receptor (Homo sapiens, UniProt P08235); test: biochemical
T2 sequence (P08235 whole entry): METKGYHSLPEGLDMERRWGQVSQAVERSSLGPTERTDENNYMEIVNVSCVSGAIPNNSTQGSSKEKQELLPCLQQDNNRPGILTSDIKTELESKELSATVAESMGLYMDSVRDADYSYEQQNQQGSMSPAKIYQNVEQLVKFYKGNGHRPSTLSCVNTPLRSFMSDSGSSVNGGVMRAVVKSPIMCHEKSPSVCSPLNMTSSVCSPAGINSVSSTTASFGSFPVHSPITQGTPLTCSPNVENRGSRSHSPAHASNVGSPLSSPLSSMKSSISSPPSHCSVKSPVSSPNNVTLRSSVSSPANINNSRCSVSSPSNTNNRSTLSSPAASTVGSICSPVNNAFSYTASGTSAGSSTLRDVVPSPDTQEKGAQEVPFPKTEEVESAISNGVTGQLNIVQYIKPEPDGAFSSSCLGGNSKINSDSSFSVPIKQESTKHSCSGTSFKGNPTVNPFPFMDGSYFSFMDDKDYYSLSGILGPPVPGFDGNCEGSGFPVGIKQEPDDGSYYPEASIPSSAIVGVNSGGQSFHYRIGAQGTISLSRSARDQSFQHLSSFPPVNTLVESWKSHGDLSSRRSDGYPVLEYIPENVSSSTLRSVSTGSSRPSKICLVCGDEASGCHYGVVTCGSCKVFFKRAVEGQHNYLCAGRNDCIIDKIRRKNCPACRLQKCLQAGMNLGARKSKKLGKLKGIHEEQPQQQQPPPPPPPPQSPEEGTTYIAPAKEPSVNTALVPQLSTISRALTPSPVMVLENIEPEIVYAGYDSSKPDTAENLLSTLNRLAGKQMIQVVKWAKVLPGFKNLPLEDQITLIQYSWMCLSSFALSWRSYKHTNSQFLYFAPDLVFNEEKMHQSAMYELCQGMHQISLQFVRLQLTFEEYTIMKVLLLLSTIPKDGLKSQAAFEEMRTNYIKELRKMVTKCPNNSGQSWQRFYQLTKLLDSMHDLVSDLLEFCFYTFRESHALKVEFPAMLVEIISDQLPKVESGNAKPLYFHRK

[3] = molecular target: T3, Androgen receptor (Homo sapiens, UniProt P10275); test: biochemical
T3 sequence (P10275 whole entry): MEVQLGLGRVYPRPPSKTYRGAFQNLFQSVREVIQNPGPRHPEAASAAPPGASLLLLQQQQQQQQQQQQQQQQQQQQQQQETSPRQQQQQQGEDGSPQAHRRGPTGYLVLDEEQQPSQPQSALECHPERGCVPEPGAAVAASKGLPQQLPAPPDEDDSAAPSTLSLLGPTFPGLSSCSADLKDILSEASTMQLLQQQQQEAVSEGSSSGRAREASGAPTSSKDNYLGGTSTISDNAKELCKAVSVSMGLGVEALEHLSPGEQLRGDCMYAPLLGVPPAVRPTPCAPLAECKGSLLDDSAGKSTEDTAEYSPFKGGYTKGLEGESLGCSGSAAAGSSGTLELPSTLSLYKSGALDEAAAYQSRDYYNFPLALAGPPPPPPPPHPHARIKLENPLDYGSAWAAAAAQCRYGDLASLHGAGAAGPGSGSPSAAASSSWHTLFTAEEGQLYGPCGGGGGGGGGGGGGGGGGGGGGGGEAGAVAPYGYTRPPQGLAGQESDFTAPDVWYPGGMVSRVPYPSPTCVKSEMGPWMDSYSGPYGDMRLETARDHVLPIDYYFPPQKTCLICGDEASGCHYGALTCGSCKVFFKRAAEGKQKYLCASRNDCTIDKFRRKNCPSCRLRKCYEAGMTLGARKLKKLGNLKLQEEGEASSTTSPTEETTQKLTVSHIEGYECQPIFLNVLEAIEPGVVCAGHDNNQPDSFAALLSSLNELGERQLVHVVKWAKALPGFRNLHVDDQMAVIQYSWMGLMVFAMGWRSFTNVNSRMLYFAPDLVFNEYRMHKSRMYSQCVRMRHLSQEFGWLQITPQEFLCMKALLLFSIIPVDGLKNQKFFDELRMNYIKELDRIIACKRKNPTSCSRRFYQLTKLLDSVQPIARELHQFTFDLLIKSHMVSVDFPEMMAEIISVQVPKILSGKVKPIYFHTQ

[4] = molecular target: T4, Glucocorticoid receptor (Homo sapiens) (UniProt P04150); test: Displacement of [3H]-dexamethasone from human glucocorticoid receptor expressed in HEK293 cells at 10 uM by scintillation counting based radioligand competition binding assay; assay type: cell-based
T4 sequence (whole entry): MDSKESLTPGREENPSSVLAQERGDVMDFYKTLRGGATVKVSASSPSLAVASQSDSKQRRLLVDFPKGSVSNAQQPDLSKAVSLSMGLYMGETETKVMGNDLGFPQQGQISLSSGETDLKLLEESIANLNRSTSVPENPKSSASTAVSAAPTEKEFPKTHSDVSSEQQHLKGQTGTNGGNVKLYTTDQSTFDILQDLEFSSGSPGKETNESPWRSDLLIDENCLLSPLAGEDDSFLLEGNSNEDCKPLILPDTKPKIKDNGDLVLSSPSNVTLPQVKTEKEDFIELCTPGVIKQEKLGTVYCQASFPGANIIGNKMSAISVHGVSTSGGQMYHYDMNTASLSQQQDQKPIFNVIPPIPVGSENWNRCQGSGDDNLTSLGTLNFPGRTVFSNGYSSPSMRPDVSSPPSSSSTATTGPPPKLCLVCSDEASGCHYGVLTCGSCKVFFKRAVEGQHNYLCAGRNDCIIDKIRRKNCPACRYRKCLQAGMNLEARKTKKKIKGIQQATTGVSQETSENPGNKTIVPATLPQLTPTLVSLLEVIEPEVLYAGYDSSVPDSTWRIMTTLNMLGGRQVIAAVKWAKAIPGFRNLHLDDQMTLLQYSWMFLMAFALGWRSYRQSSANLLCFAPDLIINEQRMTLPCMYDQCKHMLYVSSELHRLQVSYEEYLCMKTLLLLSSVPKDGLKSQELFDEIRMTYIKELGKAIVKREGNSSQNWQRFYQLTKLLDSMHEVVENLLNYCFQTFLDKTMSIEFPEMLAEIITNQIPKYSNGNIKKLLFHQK
Outline: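 Competition binding with 0.3 nM [3H]-dexamethasone and 20 μg 293-GR lysate per well; nonspecific binding defined with 0.5 μM dexamethasone. Incubated overnight at 4 °C, free ligand removed with charcoal–dextran, then scintillation counting. Percent inhibition at 10 μM was calculated.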

[5] = system: Syrian golden hamster; test: Reduction in LDL level in high fat and high cholesterol diet fed Syrian golden hamster at 30 mg/kg, po qd for 14 days; assay type: functional; settings: Mesocricetus auratus, 336 h
Outline: (§1)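 Groups of Syrian golden hamsters (n = 6) kept on a high fat, high cholesterol diet for 14 days, dosed orally at 30 mg/kg once daily. Plasma HDL and LDL compared against untreated HFHC controls; mean with standard errors.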

[6] = system: Syrian golden hamster; test: Increase in HDL level in high fat and high cholesterol diet fed Syrian golden hamster at 30 mg/kg, po qd for 14 days; assay type: functional, Mesocricetus auratus; outline: as §1

Structure (SMILES) | Activity [1] | Ki [2] [µM] | Ki [3] [µM] | Activity [4] | inhibition in vivo at 30 mg/kg [5] [%] | Activity [6] [%]
COc1ccc(F)cc1-c1c[nH]c2c(NC(C)=O)cccc12 | inactive | 6.53 | 6.12 |  |  | 
Cc1[nH]c2ccccc2c1-c1ccccc1 | inactive |  |  | inactive |  | 
CC#C[C@]1(O)CC[C@H]2[C@@H]3CCC4=CC(=O)CCC4=C3[C@@H](c3ccc(N(C)C)cc3)C[C@@]21C [MIFEPRISTONE] | inactive |  |  |  | 43 | 35
COc1ccc(-c2c[nH]c3c(NS(C)(=O)=O)cccc23)cc1F | inactive |  |  |  |  | 
COc1cc(F)ccc1-c1c(CN(C)Cc2ccccc2)[nH]c2c([N+](=O)[O-])cc(C(C)C)cc12 | inactive |  |  | inactive |  | 
